Experimental data as given in ChEMBL document CHEMBL1123878, “Potential antitumor agents. 50. In vivo solid-tumor activity of derivatives of N-[2-(dimethylamino)ethyl]acridine-4-carboxamide” (J Med Chem, 1987).
pIC50: −log10 of the molar value.

Experiments:
[1] = Lipophilicity index (Rm) (HPLC); type: physicochemical
P388 = assay: (§1) Percentage increase in life span of tumor bearing animals compared to non treated, tumor-bearing controls when treated at the optimal dose of 20 mg/kg/day intraperitoneally; type: functional; settings: Mus musculus, P388, ip; route intraperitoneal
[2] = test system: Lewis lung carcinoma cell line; assay: as §1; type: functional; settings: Mus musculus, ip, route intraperitoneal
L1210 = assay: Inhibition murine leukemia L1210 cell growth in culture; type: functional, cell-based; settings: Mus musculus
Method in brief: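 IC50 is the drug concentration, in nM, that inhibits growth of the cultured cell line by 50%.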

In the case of `CN(C)CCNC(=O)c1cccc2cc3cccc(Cl)c3nc12.Cl.Cl`, the Rm [1] was -0.21, the ILS at 20 mg/kg/day (P388) was 91% and the ILS at 20 mg/kg/day [2] was 92%. It also gave a pIC50 (L1210) of 8.16.
